In publication PMC11861226 (Journal of Cancer Research and Clinical Oncology, 2025):

Legend:
[1] = ref Lamba et al. [2021]; Kondo et al. [2022]; Järvinen et al. [2023]; cited from earlier work
22Rv1 Xenograft Mice = test: ^68Ga-DOTA-PSMA micro-PET/CT imaging of 22Rv1 xenograft mice; assay type: in vivo, mouse; conditions: PET/CT imaging, 22Rv1 tumor
In short: (§1)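 Tracer was labelled with ⁶⁸Ga (generator eluted with 0.1 mol/l HCl) in sodium acetate buffer, pH 3–4, at 95 °C for 15 min. Male six-week-old nude mice bearing 22Rv1 xenografts received 3.7 MBq via the tail vein. Animal PET/CT imaging followed at multiple time points after injection to track tracer accumulation in tumour and surrounding organs.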

[2] = as above; assay type: in vivo, mouse; conditions: mouse, tumor / non-tumor (muscle), iv, 3.7 MBq, total radioactivity
In short: as §1

[3] = ^68Ga-DOTA-PSMA organ biodistribution by γ-counter, 22Rv1 xenograft mice; assay type: in vivo; conditions: mouse, tumor, iv, 3.7 MBq, total radioactivity
In short: (§2)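 Male six-week-old SPF nude mice: normal (n = 15), 22Rv1 xenograft (n = 12) or PC-3 xenograft (n = 12), with three animals per time point. Each received 3.7 MBq i.v. via the tail vein. Tracer was labelled with ⁶⁸Ga (generator eluted with 0.1 mol/l HCl) in sodium acetate, pH 3–4, at 95 °C for 15 min. Mice were killed by cervical dislocation; organs were excised, weighed and γ-counted for %ID/g. Mean ± SD.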

[4] = ^68Ga-DOTA-PSMA organ biodistribution by γ-counter, PC-3 xenograft mice; assay type: in vivo; conditions: mouse, tumor, iv, 3.7 MBq, total radioactivity
In short: as §2

[5] = test system: glioblastoma cancer cell nuclei; conditions: glioblastoma patients; ref Ho et al. [2022]; cited from earlier work

Sodium mercaptoundecahydro-closo-dodecaborate [BSH]
water solubility [1]: more water-soluble

O=C(O)CC[C@H](NC(=O)N[C@@H](CCCCNC(=O)[C@H](Cc1ccc2ccccc2c1)NC(=O)CCCCCNC(=O)CN1CCN(CC(=O)O)CCN(CC(=O)O)CCN(CC(=O)O)CC1)C(=O)O)C(=O)O [^68Ga-DOTA-PSMA, metal not drawn]
time of peak radiotracer uptake post-injection (22Rv1 Xenograft Mice): 2 h
tissue to tissue ratio at 2 h [2]: 6.95 ± 0.6
tissue uptake at 2 h [3]: 27.1 ± 2.55 %ID/g
tissue uptake at 2 h [4]: 6.23 ± 0.79 %ID/g

O=C([O-])CN(CCN(CC(=O)[O-])CC(=O)O)CCN(CC(=O)[O-])CC(=O)O.[Gd+3] [^157Gd-DTPA]
cancer cell nuclei found to contain the agent [5]: 6.1%

N[C@@H](Cc1ccc(B(O)O)cc1)C(=O)O [BPA, Boronophenylalanine]
water solubility [1]: poor water solubility
